Screening data as filed in PubChem BioAssay.
UPR XBP1 act = activators of adaptive XBP1 UPR arm, primary screen, cell-based, CHO-XBP1 luciferase reporter, luminescence, uHTS. IRE1-XBP1 UPR activation; percent of tunicamycin response, DMSO as zero. activation, % at 20 µM. hit rate 0.33% among 330,000. AID 463104, 2010;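 active means versus positive control, 20 µM dose yields 30% or more activation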
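Material: CHO-XBP1 cells stably carrying IRE1-XBP1-driven luciferase reporter / Amount: 1000 cells per well / Compound: 20 µM, 1% DMSO / Times: 6 h treatment, 37 °C / Detection: luciferase luminescence / Measure: % activation of reporter signal versus tunicamycin and DMSO controls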
UPR CHOP act = activators of apoptotic CHOP UPR arm, primary screen, cell-based, CHO-CHOP luciferase reporter, luminescence, uHTS. activation, % at 10 µM. AID 449763, 2010. hit rate 0.34% among 330,000. UPR activation; percent of tunicamycin response over DMSO baseline;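 active means at 10 µM dose, activation of 40% or more, normalized to positive control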
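Dosing – one dose, 10 µM in 0.5% DMSO · System – CHO-CHOP cells, stable luciferase reporter of PERK-eIF2a-CHOP signalling · Input – 500 cells/well · Control set – tunicamycin 10 µg/mL final as positive, DMSO-only wells as negative · Timing – 6 h compound treatment, 37 °C · Measure – % activation vs tunicamycin · Technique – luminescence read with Steady-Glo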
Mdm2-MdmX inh = inhibitors of human Mdm2-MdmX association, primary screen, cell-based, luminescence, split luciferase, SaOS-2, uHTS | Protein Mdm4 (Homo sapiens) + E3 ubiquitin-protein ligase Mdm2 (Homo sapiens), … | SaOS-2 split-luciferase Mdm2/MdmX complementation | inhibition, % at 8 µM | hit rate 3% among 330,000 | AID 485346, 2010;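 active means inhibition of at least 50% at 8 µM in the primary screen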
Granule exo inh = LAMP-1 surface exposure blockers, TALL-104 cells – cell-based, flow cytometry, MLPCN library, primary screen; TALL-104 LAMP-1 surface exposure; cells stimulated with thapsigargin and PMA; inhibition, % at 10 µM; hit rate 0.66% among 360,000;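 active means inhibition above about 55%, limit read from the data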
ABHD5-PLIN5 inh = ABHD5-PLIN5 interaction inhibitors, primary screen, cell lysate, split luciferase complementation, luminescence | inhibition, % at 4 µM | hit rate 0.78% among 360,000 | Split G. princeps luciferase complementation, 4 h;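 active means inhibition above the mean inhibition across every tested compound plus 3 SD, cut at about 22% in these data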
Mdm2 MdmX conf = Mdm2-MdmX complex disruptors, retested hits, confirmation, luminescence, single concentration; shares compounds with Mdm2-MdmX inh; hit rate 55% among 10,000; inhibition, % at 8 µM; Mdm2-MdmX binding, luminescent assay; in the data active means inhibition above about 40%
FLuc counter = full-length luciferase signal inhibition, confirmation, counter-screen for Mdm2/MdmX interaction inhibitor project, cell-based, single concentration, SaOS-2 | hit rate 77% among 6,200 | AID 504607, 2011 | shares compounds with Mdm2-MdmX inh | SaOS-2 full-length luciferase counterscreen, luminescence | inhibition, % at 8 µM;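 active means mean inhibition at 8 µM reaching about 37%, which flags the compound as non-specific, limit read from the data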;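 further: p53-null SaOS-2 cells with luciferase driven by a doxycycline-inducible promoter; compound on cells about two nights before reading with doxycycline added after day one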
ABHD5 PLIN5 conf = ABHD5-PLIN5 interaction inhibitors, confirmation, biochemical, luminescence. shares compounds with ABHD5-PLIN5 inh. inhibition, % at 4 µM. hit rate 67% among 2,200. AID 651612, 2012; in the data active means inhibition above about 23%
HNF4 split-luc = HNF4 dimerization inhibitors, counter-screen for ABHD5-PLIN5 interaction inhibitor project, biochemical, split-luciferase complementation, luminescence; hit rate 77% among 2,200; shares compounds with ABHD5-PLIN5 inh; inhibition, % at 4 µM;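 active means mean inhibition across replicate wells exceeding the computed hit threshold, cut at about 13% in these data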;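 further: light from luciferase halves that rejoin when HNF4 fusion proteins dimerize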
Granule exo CP1 = inhibitors of lytic granule exocytosis, confirmation, TALL-104 cells, flow cytometry, Cherry Pick01. shares compounds with Granule exo inh. LAMP-1 externalization; stimulated with PMA plus thapsigargin. inhibition, % at 10 µM. hit rate 11% among 1,500. AID 651954, 2012; in the data active means inhibition above about 60%
Large screens that a line does not name were inactive (follow-up assays come after a bar, where shown). Hits are enriched below; roughly 4% of the tested compounds scored in any of these assays.

O=[N+]([O-])c1cc(C(F)(F)F)ccc1Oc1cccnc1[N+](=O)[O-]	none
Cc1ccccc1CS(=O)(=O)c1nnc([C@H](CC(C)C)NC(=O)OC(C)(C)C)o1	Mdm2-MdmX inh 75, ABHD5-PLIN5 inh 45 | Mdm2 MdmX conf 79 | FLuc counter inactive | ABHD5 PLIN5 conf 69 | HNF4 split-luc 90
CN(C)CCCN(C(=O)CCc1ccccc1)c1nc2ccc(Cl)cc2s1	Mdm2-MdmX inh 50.2, Granule exo inh 72.1, ABHD5-PLIN5 inh 39.4 | Mdm2 MdmX conf inactive | FLuc counter 53.7 | ABHD5 PLIN5 conf 23.8 | HNF4 split-luc inactive | Granule exo CP1 inactive
CCOc1cc(CNCc2ccccc2)ccc1OCc1ccc(Cl)cc1	Mdm2-MdmX inh 55.0, Granule exo inh 90.4 | Mdm2 MdmX conf inactive | Granule exo CP1 inactive
O=P(CCCCCCCCCP(=O)(c1ccccc1)c1ccccc1)(c1ccccc1)c1ccccc1	Mdm2-MdmX inh 66, ABHD5-PLIN5 inh 23 | Mdm2 MdmX conf inactive | ABHD5 PLIN5 conf inactive | HNF4 split-luc inactive
CS(=O)(=O)N(CCc1ccccc1)CC(=O)Nc1ccc(Br)cc1F	none
C#CCOCCOCCOCCNc1nc(N2CCN(C(=O)CCCCCCCCCCNC(=O)[C@H](CCCCN)n3cc(C)nn3)CC2)nc(N2CCN(C(=O)CCCCCCCCCCNC(=O)[C@@H]([C@H](C)O)n3cc(C)nn3)CC2)n1	Mdm2-MdmX inh 78, ABHD5-PLIN5 inh 44 | Mdm2 MdmX conf inactive | ABHD5 PLIN5 conf inactive | HNF4 split-luc inactive
COc1ccc(-c2csc(NC(C)c3nc4cc(Cl)c(N5CCCCC5)cc4n3CCOCCO)n2)cc1 (configuration not stated)	none
COc1ccc2c(c1)c1nc3ccccc3nc1n2Cc1ccc(OC(C)C)c(OC)c1	none
Oc1ccc(NC(=S)N=Nc2c(O)[nH]c3ccccc23)cc1	none
OC(CNCc1ccco1)Cn1c2ccc(Br)cc2c2cc(Br)ccc21 (configuration not stated)	Mdm2-MdmX inh 74.8, Granule exo inh 77.7 | Mdm2 MdmX conf inactive | FLuc counter 69.8 | Granule exo CP1 inactive
COc1cc(/C=C2\C(=O)N(c3ccc(NC(C)=O)cc3)N=C2c2ccccc2)ccc1O	none
Cc1cc(C)n(-c2nc(NCCN(C)C)c3c4c(sc3n2)CCCC4)n1	Mdm2-MdmX inh 100, Granule exo inh 94 | Mdm2 MdmX conf 89 | FLuc counter inactive | Granule exo CP1 inactive
COc1ccc(C2CC(c3c(-c4ccccc4)c4cc(Cl)ccc4[nH]c3=O)=NN2C(=O)CCC(=O)O)cc1 (configuration not stated)	none
COc1ccc(NC(=O)/C(Cl)=C(/Cl)S(=O)Cc2ccccc2)cn1 (configuration not stated)	Mdm2-MdmX inh 98, ABHD5-PLIN5 inh 95 | Mdm2 MdmX conf 99 | FLuc counter inactive | ABHD5 PLIN5 conf 97 | HNF4 split-luc 103
CCc1ccc(N/C(N)=N/c2nc(CSc3ncccn3)cc(=O)[nH]2)cc1	none
COc1ccc(-c2csc(NC3OC(=O)c4c3ccc(OC)c4OC)n2)cc1OC (configuration not stated)	Mdm2-MdmX inh 78, ABHD5-PLIN5 inh 34 | Mdm2 MdmX conf 62 | FLuc counter 70 | ABHD5 PLIN5 conf 63 | HNF4 split-luc 49
CC1=CC(C)(C)Nc2ccc(OC(=O)c3ccco3)cc21	Mdm2-MdmX inh 72, ABHD5-PLIN5 inh 67 | Mdm2 MdmX conf inactive | ABHD5 PLIN5 conf 91 | HNF4 split-luc 91
